Test results published in ChEMBL document CHEMBL1142133 (2007).
Converted amounts (≈) assume the structure as drawn.

How the values were obtained:
[1] = system: Cryptococcus neoformans; assay: Antifungal activity against flucytosine-resistant Cryptococcus neoformans 18476 at 0.125 ug/ml after 72 hrs by time-kill method; format: functional
Procedure, shortened: (§1)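 Time-kill assay run as in the authors' earlier method. […] Read-out was log10 CFU/ml after 72 h incubation, compared with a drug-free control.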

[2] = system: Cryptococcus neoformans; assay: Antifungal activity against flucytosine-resistant Cryptococcus neoformans 280 by checkerboard method; format: functional
[3] = system: Cryptococcus neoformans; assay: Antifungal activity against flucytosine-resistant Cryptococcus neoformans 98.1121 by Etest method in presence of flucytosine; format: functional
[4] = system: Cryptococcus neoformans; assay: Antifungal activity against flucytosine-resistant Cryptococcus neoformans 276 at 0.125 ug/ml after 72 hrs by time-kill method; format: functional; procedure, shortened: as §1
[5] = system: Cryptococcus neoformans; assay: Antifungal activity against flucytosine-resistant Cryptococcus neoformans 285 by checkerboard method; format: functional
[6] = system: Cryptococcus neoformans; assay: Antifungal activity against flucytosine-resistant Cryptococcus neoformans 98.1121 at 0.125 ug/ml after 72 hrs by time-kill method; format: functional
Procedure, shortened: (§2)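 Time-kill assay on flucytosine-resistant isolates. […] Viable counts were taken as log10 CFU per ml after 72 h of incubation.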

[7] = system: Cryptococcus neoformans; assay: Antifungal activity against flucytosine-resistant Cryptococcus neoformans 276 by checkerboard method in presence of flucytosine; format: functional
[8] = system: Cryptococcus neoformans; assay: Antifungal activity against flucytosine-resistant Cryptococcus neoformans 18476 by checkerboard method; format: functional
[9] = system: Cryptococcus neoformans; assay: Antifungal activity against flucytosine-resistant Cryptococcus neoformans 285 by Etest method in presence of flucytosine; format: functional
[10] = system: Cryptococcus neoformans; assay: Antifungal activity against flucytosine-resistant Cryptococcus neoformans 550 by Etest method in presence of flucytosine; format: functional
[11] = system: Cryptococcus neoformans; assay: Antifungal activity against flucytosine-resistant Cryptococcus neoformans 533 by checkerboard method in presence of flucytosine; format: functional
[12] = system: Cryptococcus neoformans; assay: Antifungal activity against flucytosine-resistant Cryptococcus neoformans 98.0176 by Etest method in presence of flucytosine; format: functional
[13] = system: Cryptococcus neoformans; assay: Antifungal activity against flucytosine-resistant Cryptococcus neoformans 99.1026 at 0.125 ug/ml after 72 hrs by time-kill method; format: functional; procedure, shortened: as §2
[14] = system: Cryptococcus neoformans; assay: Antifungal activity against flucytosine-resistant Cryptococcus neoformans 98.0176 at 0.125 ug/ml after 72 hrs by time-kill method; format: functional; procedure, shortened: as §1
[15] = system: Cryptococcus neoformans; assay: Antifungal activity against flucytosine-resistant Cryptococcus neoformans 550 by checkerboard method in presence of flucytosine; format: functional
[16] = system: Cryptococcus neoformans; assay: Antifungal activity against flucytosine-resistant Cryptococcus neoformans 280 at 0.125 ug/ml after 72 hrs by time-kill method; format: functional; procedure, shortened: as §1
[17] = system: Cryptococcus neoformans; assay: Antifungal activity against flucytosine-resistant Cryptococcus neoformans 18476 by checkerboard method in presence of flucytosine; format: functional
[18] = system: Cryptococcus neoformans; assay: Antifungal activity against flucytosine-resistant Cryptococcus neoformans 99.1026 by checkerboard method in presence of flucytosine; format: functional
[19] = system: Cryptococcus neoformans; assay: Antifungal activity against flucytosine-resistant Cryptococcus neoformans 276 by Etest method in presence of flucytosine; format: functional
[20] = system: Cryptococcus neoformans; assay: Antifungal activity against flucytosine-resistant Cryptococcus neoformans 533 at 0.125 ug/ml after 72 hrs by time-kill method; format: functional; procedure, shortened: as §1
[21] = system: Cryptococcus neoformans; assay: Antifungal activity against flucytosine-resistant Cryptococcus neoformans 280 by Etest method in presence of flucytosine; format: functional
[22] = system: Cryptococcus neoformans; assay: Antifungal activity against flucytosine-resistant Cryptococcus neoformans 98.0176 by checkerboard method in presence of flucytosine; format: functional
[23] = system: Cryptococcus neoformans; assay: microbe, parasite or virus in culture
[24] = system: Cryptococcus neoformans; assay: Antifungal activity against flucytosine-resistant Cryptococcus neoformans 98.0673 at 0.125 ug/ml after 72 hrs by time-kill method; format: functional; procedure, shortened: as §1
[25] = system: Cryptococcus neoformans; assay: Antifungal activity against flucytosine-resistant Cryptococcus neoformans 98.0673 by checkerboard method; format: functional
[26] = system: Cryptococcus neoformans; assay: Antifungal activity against flucytosine-resistant Cryptococcus neoformans 550 at 0.19 ug/ml after 72 hrs by time-kill method; format: functional
[27] = system: Cryptococcus neoformans; assay: Antifungal activity against flucytosine-resistant Cryptococcus neoformans 98.0673 by Etest method in presence of flucytosine; format: functional
[28] = system: Cryptococcus neoformans; assay: Antifungal activity against flucytosine-resistant Cryptococcus neoformans 18476 by Etest method in presence of flucytosine; format: functional
[29] = system: Cryptococcus neoformans; assay: Antifungal activity against flucytosine-resistant Cryptococcus neoformans 99.1026 by Etest method in presence of flucytosine; format: functional
[30] = system: Cryptococcus neoformans; assay: Antifungal activity against flucytosine-resistant Cryptococcus neoformans 533 by Etest method in presence of flucytosine; format: functional

SMILES: C[C@@H]1[C@H](O)[C@@H](C)/C=C/C=C/C=C/C=C/C=C/C=C/C=C/[C@H](O[C@@H]2O[C@H](C)[C@@H](O)[C@H](N)[C@@H]2O)C[C@@H]2O[C@](O)(C[C@@H](O)C[C@@H](O)[C@H](O)CC[C@@H](O)C[C@@H](O)CC(=O)O[C@H]1C)C[C@H](O)[C@H]2C(=O)O [AMPHOTERICIN B]
- log10CFU/ml [1]: 6.7
- MIC [2]: 1 µg/mL
- MIC [3]: 0.094 µg/mL
- log10CFU/ml [4]: 7.3
- MIC [5]: 1 µg/mL
- log10CFU/ml [6]: 1.5
- MIC [7]: 0.06 µg/mL
- MIC [8]: 0.25 µg/mL
- MIC [9]: 0.095 µg/mL
- MIC [10]: 0.094 µg/mL
- MIC [11]: 0.12 µg/mL
- MIC [12]: 0.094 µg/mL
- log10CFU/ml [13]: 5.2
- log10CFU/ml [14]: 6.5
- MIC [15]: 0.06 µg/mL
- log10CFU/ml [16]: 5.6
- MIC [17]: 0.12 µg/mL
- MIC [18]: 0.06 µg/mL
- MIC [19]: 0.094 µg/mL
- log10CFU/ml [20]: 7.4
- MIC [21]: 0.094 µg/mL
- MIC [22]: 0.12 µg/mL
- MIC [23]: 0.25 µg/mL (≈ 0.271 µM)
- log10CFU/ml [24]: 7.2
- MIC [25]: 1 µg/mL
- log10CFU/ml [26]: 7.2
- MIC [27]: 0.094 µg/mL
- MIC [28]: 0.094 µg/mL
- MIC [29]: 0.094 µg/mL
- MIC [30]: 0.094 µg/mL
